Here are results for two compounds from ChEMBL document CHEMBL1145465, “PhoU is a persistence switch involved in persister formation and tolerance to multiple antibiotics and stresses in Escherichia coli” (2007).

The subject of assay [1] is Escherichia coli. Kind of assay: Antibacterial activity against Escherichia coli K12 mutant JHU313 containing plasmid vector at 6 ug/ml after 48 hrs by disc diffusion method. Format: functional. A digest of the protocol:
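Kirby-Bauer paper-disc assay: log-phase E. coli (10⁸ bacteria) grown in LB broth, spread on LB agar for confluent growth; 7 mm nitrocellulose discs soaked with antibiotic solution at the listed concentration (μg/ml) placed on surface; incubated 37°C for 48 h; diameter of growth-inhibition zone measured in mm. Strain is the phoU transposon mutant transformed by electroporation with empty vector control.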

Assay [2] concerns Escherichia coli. Kind of assay: Antibacterial activity against Escherichia coli K12 containing PhoU mutant assessed as cell count in stationary phase at 100 ug/ml after 5 hrs. Format: functional. A digest of the protocol:
(§1)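 Log-phase or stationary-phase cultures were exposed to ampicillin (100 μg/ml) or norfloxacin (3 μg/ml) in MOPS minimal medium, pH 5.0, at 37°C without shaking, for 5 h to 10 days. Aliquots were saline-washed and plated on LB for CFU/ml.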

The subject of assay [3] is Escherichia coli. Nature of the assay: Antibacterial activity against Escherichia coli K12 containing deletion deltaphoU mutant assessed as cell count in stationary phase at 100 ug/ml after 1 day. Type of assay: functional. In short, it runs like this: (§2)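 Wild-type W3110-derived deletion mutants were made by the Datsenko–Wanner method. Log-phase or stationary-phase cultures were exposed to ampicillin 100 μg/ml in MOPS minimal medium at pH 5.0, at 37°C without shaking. Aliquots were taken at set times, washed in saline and plated on LB for viable CFU/ml.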

In assay [4] the test system is Escherichia coli. Kind of assay: Antibacterial activity against Escherichia coli K12 PhoU wild type W3110 assessed as cell count in stationary phase at 100 ug/ml after 3 days. Format: functional. In short, it runs like this:
as §1

Assay [5] concerns Escherichia coli. Nature of the assay: Antibacterial activity against Escherichia coli K12 PhoU wild type W3110 assessed as cell count in stationary phase at 100 ug/ml after 5 days. Type of assay: functional. A digest of the protocol:
(§3)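 Log-phase or stationary-phase cultures exposed to ampicillin 100 μg/ml in MOPS minimal medium (pH 5.0) at 37°C without shaking, for 5 h up to 10 days. Aliquots were taken at each time point, washed in saline and plated on LB plates for viable CFU/ml.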

Assay [6] deals with Escherichia coli. Kind of assay: Antibacterial activity against Escherichia coli K12 containing deletion deltahipA mutant assessed as cell count in stationary phase at 100 ug/ml after 24 hrs. Format: functional. In short, it runs like this:
(§4)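 Deletion mutants were made by the Datsenko–Wanner method. Log-phase or stationary-phase cultures were exposed to ampicillin at 100 μg/ml. CFU/ml was determined at the start and after 5, 24 and 72 h of exposure.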

In assay [7] the test system is Escherichia coli. Nature of the assay: Antibacterial activity against Escherichia coli K12 mutant JHU313 at 100 ug/ml after 48 hrs by disc diffusion method. Format: functional. A digest of the protocol: (§5)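 Kirby-Bauer disc assay: log-phase LB culture was spread on LB agar for confluent growth. 7-mm nitrocellulose discs were soaked in antibiotic at the listed concentration and placed on the agar. After 48 h at 37°C, the diameter of the inhibition zone was measured in mm.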

Assay [8] has as its system Escherichia coli. Nature of the assay: Antibacterial activity against Escherichia coli K12 PhoU wild type W3110 assessed as cell count in stationary phase at 100 ug/ml after 10 days. Format: functional. In short, it runs like this: as §3
Assay [9] concerns Escherichia coli. Kind of assay: Antibacterial activity against Escherichia coli K12 containing deletion deltaphoR mutant assessed as cell count in log phase at 100 ug/ml after 5 hrs. Type of assay: functional. In short, it runs like this:
as §2

The test system of assay [10] is Escherichia coli. Nature of the assay: Antibacterial activity against Escherichia coli K12 containing deletion deltaphoR mutant assessed as cell count in stationary phase at 100 ug/ml after 5 hrs. Type of assay: functional. A digest of the protocol: as §2
Assay [11] has as its system Escherichia coli. Nature of the assay: Antibacterial activity against Escherichia coli K12 containing deletion deltaphoB mutant assessed as cell count in stationary phase at 100 ug/ml after 24 hrs. Format: functional. In short, it runs like this:
as §4

Assay [12] relates to Escherichia coli. Nature of the assay: Antibacterial activity against Escherichia coli K12 mutant JHU313 assessed as cell count at 100 ug/ml.
In assay [13] the test system is Escherichia coli. Nature of the assay: Antibacterial activity against Escherichia coli K12 containing PhoU mutant assessed as cell count in log phase at 3 ug/ml after 1 day. Type of assay: functional. A digest of the protocol: as §1
Assay [14] has as its system Escherichia coli. Nature of the assay: Antibacterial activity against Escherichia coli K12 containing PhoU mutant assessed as cell count in stationary phase at 3 ug/ml after 1 day. Format: functional. In short, it runs like this: as §1
Assay [15] has as its system Escherichia coli. Kind of assay: Antibacterial activity against Escherichia coli K12 PhoU wild type W3110 assessed as cell count in log phase at 3 ug/ml after 3 days. Format: functional. In short, it runs like this: as §1
Assay [16] relates to Escherichia coli. Kind of assay: Antibacterial activity against Escherichia coli K12 PhoU wild type W3110 assessed as cell count in stationary phase at 3 ug/ml after 3 days. Type of assay: functional. A digest of the protocol:
as §1

In assay [17] the test system is Escherichia coli. Kind of assay: Antibacterial activity against Escherichia coli K12 PhoU wild type W3110 assessed as cell count in log phase at 3 ug/ml after 5 days. Format: functional. In short, it runs like this:
as §1

Assay [18] concerns Escherichia coli. Nature of the assay: Antibacterial activity against Escherichia coli K12 PhoU wild type W3110 assessed as cell count in stationary phase at 3 ug/ml after 5 days. Format: functional. A digest of the protocol: as §1
Assay [19] deals with Escherichia coli. Nature of the assay: Antibacterial activity against Escherichia coli K12 PhoU wild type W3110 at 2 ug/ml after 48 hrs by disc diffusion method. Type of assay: functional. A digest of the protocol: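 Kirby-Bauer disc assay. Log-phase LB culture (10⁸ bacteria) was spread for confluent growth on LB agar. 7 mm nitrocellulose discs soaked in antibiotic at the listed concentrations were laid on the agar. Inhibition zone diameter (mm) was measured after 48 h at 37°C.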

Assay [20] deals with Escherichia coli. Nature of the assay: Antibacterial activity against Escherichia coli K12 mutant JHU313 at 2 ug/ml after 48 hrs by disc diffusion method. Type of assay: functional. A digest of the protocol:
as §5

Assay [21] relates to Escherichia coli. Nature of the assay: Antibacterial activity against Escherichia coli K12 mutant JHU313 containing plasmid PhoU at 2 ug/ml after 48 hrs by disc diffusion method. Type of assay: functional. A digest of the protocol:
as §5

The subject of assay [22] is Escherichia coli. Kind of assay: Antibacterial activity against Escherichia coli K12 containing deletion deltaphoU mutant assessed as cell count in stationary phase at 3 ug/ml after 5 days. Format: functional. In short, it runs like this: (§6)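 Log-phase or stationary-phase cultures of the ΔphoU deletion mutant (Datsenko–Wanner construction) were exposed to norfloxacin 3 μg/ml in MOPS minimal medium, pH 5.0, at 37°C without shaking, for up to 10 days. Sampled aliquots were washed in saline and plated on LB agar for CFU/ml.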

The subject of assay [23] is Escherichia coli. Nature of the assay: Antibacterial activity against Escherichia coli K12 PhoU wild type W3110 assessed as cell count in log phase at 3 ug/ml after 1 week. Type of assay: functional. In short, it runs like this:
as §1

For assay [24], the system named is Escherichia coli. Kind of assay: Antibacterial activity against Escherichia coli K12 PhoU wild type W3110 assessed as cell count in stationary phase at 3 ug/ml after 1 week. Type of assay: functional. In short, it runs like this: as §1
The subject of assay [25] is Escherichia coli. Nature of the assay: Antibacterial activity against Escherichia coli K12 containing PhoU mutant assessed as cell count in log phase at 3 ug/ml after 1 week. Format: functional. A digest of the protocol:
as §1

For assay [26], the system named is Escherichia coli. Nature of the assay: Antibacterial activity against Escherichia coli K12 containing PhoU mutant assessed as cell count in stationary phase at 3 ug/ml after 1 week. Format: functional. In short, it runs like this:
as §1

In assay [27] the test system is Escherichia coli. Kind of assay: Antibacterial activity against Escherichia coli K12 mutant JHU313 at 0.5 ug/ml after 48 hrs by disc diffusion method. Format: functional. A digest of the protocol:
as §5

Assay [28] deals with Escherichia coli. Kind of assay: Antibacterial activity against Escherichia coli K12 mutant JHU313 containing plasmid PhoU at 0.5 ug/ml after 48 hrs by disc diffusion method. Type of assay: functional. In short, it runs like this: as §5
Assay [29] relates to Escherichia coli. Kind of assay: Antibacterial activity against Escherichia coli K12 containing PhoU mutant assessed as cell count in stationary phase at 3 ug/ml after 5 hrs. Format: functional. A digest of the protocol:
as §1

Assay [30] deals with Escherichia coli. Kind of assay: Antibacterial activity against Escherichia coli K12 containing PhoU mutant assessed as cell count in log phase at 3 ug/ml after 10 days. Type of assay: functional. A digest of the protocol: as §1
Assay [31] deals with Escherichia coli. Kind of assay: Antibacterial activity against Escherichia coli K12 containing deletion deltaphoU mutant assessed as cell count in log phase at 3 ug/ml after 10 days. Type of assay: functional. In short, it runs like this: as §6

Consider `CC1(C)S[C@@H]2[C@H](NC(=O)[C@H](N)c3ccccc3)C(=O)N2[C@H]1C(=O)O` [AMPICILLIN], for which the inhibition zone (IZ) in the assay on Escherichia coli [1] stood at 34 mm; in the assay on Escherichia coli [7], 40 mm. The CFU was 2 10^8/ml in the assay with Escherichia coli [2]; 7 10^6/ml with Escherichia coli [3]; 1 10^8/ml in the assay on Escherichia coli [4]; 3 10^7/ml in the assay on Escherichia coli [5]; 1.8 10^9/ml with Escherichia coli [6]; 2 10^5/ml in the assay with Escherichia coli [8]. Also, the CFU is reported as 1 10^3/ml with Escherichia coli [9], 4 10^9/ml in the assay with Escherichia coli [10], 1.8 10^9/ml with Escherichia coli [11] and 1.4 10^7/ml with Escherichia coli [12].
As to `CCn1cc(C(=O)O)c(=O)c2cc(F)c(N3CCNCC3)cc21` [NORFLOXACIN], the CFU in the assay with Escherichia coli [13] is on record as 4 10^5/ml; with Escherichia coli [14], 4.5 10^7/ml; in the assay on Escherichia coli [15] it was 5 10^4/ml; in the assay on Escherichia coli [16], 1 10^8/ml; in the assay with Escherichia coli [17] it was 7 10^2/ml; in the assay with Escherichia coli [18], 4 10^6/ml. For the same compound, the CFU in the assay with Escherichia coli [22] was 0 mL⁻¹; in the assay on Escherichia coli [23], 0 mL⁻¹; in the assay with Escherichia coli [24], 1.5 10^4/ml; in the assay on Escherichia coli [25], 0 mL⁻¹; with Escherichia coli [26], 0 mL⁻¹; in the assay with Escherichia coli [29], 3 10^8/ml. Besides, the CFU with Escherichia coli [30] and in the assay on Escherichia coli [31] was 0 mL⁻¹ each time. For the same compound, the inhibition zone (IZ) is 30 mm in the assay with Escherichia coli [19]; 34 mm with Escherichia coli [20]; 35 mm in the assay with Escherichia coli [21]; 30 mm in the assay with Escherichia coli [27]; 31 mm in the assay with Escherichia coli [28].
